Measured values published in ChEMBL document CHEMBL1143578, “From 1-acyl-beta-lactam human cytomegalovirus protease inhibitors to 1-benzyloxycarbonylazetidines with improved antiviral activity. A straightforward approach to convert covalent to noncovalent inhibitors” (J Med Chem, 2005).

Key:
HEL [1] = assay: Effective concentration required to reduce Varicella-Zoster virus 07/1(TK-) plaque formation after 5 days in HEL fibroblast cell line; assay type: functional, cell-based; conditions: Homo sapiens, 120 h
Outline: (§1)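 Confluent HEL cells were inoculated with VZV at 20 PFU/well for 2 h. Residual virus was removed and varying compound concentrations were added in duplicate. Plaques were counted after 5 days. EC50 is the concentration halving plaque formation relative to untreated controls.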

HEL [2] = assay: Minimum cytotoxic concentration required to cause a microscopically visible alteration of HEL fibroblast cell morphology; assay type: functional; conditions: Homo sapiens
Outline: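 HEL cell morphology was examined under the microscope after compound exposure. MCC is the lowest concentration producing a detectable alteration in morphology.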

HEL [3] = assay: Effective concentration required to reduce Varicella-Zoster virus OKA(TK) plaque formation after 5 days in HEL fibroblast cell line; assay type: functional, cell-based; conditions: Homo sapiens, 120 h; outline: as §1
HEL [4] = assay: Effective concentration required to inhibit human cytomegalo virus Davis induced cytopathicity in HEL fibroblast cell line after 7 days of postinfection; assay type: functional, cell-based; conditions: 168 h
Outline: (§2)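 Confluent HEL fibroblasts were infected with 100 PFU/well for 2 h, then residual virus was removed. Cells were incubated with a range of compound concentrations, in duplicate, for 7 days at 37 °C. Cells were ethanol-fixed and Giemsa-stained, and cytopathogenicity was scored microscopically. EC50 was read from plots of % cytopathogenicity against concentration.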

HEL [5] = assay: Effective concentration required to inhibit human cytomegalo virus AD-169 induced cytopathicity in HEL fibroblast cell line after 7 days of postinfection; assay type: functional, cell-based; conditions: 168 h; outline: as §2
HEL [6] = assay: Cytotoxic concentration required to reduce HEL cell growth; assay type: functional; conditions: Homo sapiens
Outline: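 HEL cells seeded at 5 × 10³ cells/well and allowed to proliferate 24 h, then exposed to a range of compound concentrations for 3 days at 37 °C. Cell number was counted with a Coulter counter. CC50 is the concentration giving 50% growth reduction versus untreated controls, read from plots of cell number (% of control) against concentration.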

Row | SMILES | EC50 (HEL [1]) [µM] | MCC (HEL [2]) [µM] | EC50 (HEL [3]) [µM] | EC50 (HEL [4]) [µM] | EC50 (HEL [5]) [µM] | CC50 (HEL [6]) [µM]
1 | C[C@H](NC(=O)N1C(=O)C[C@@]1(Cc1ccccc1)C(=O)O)c1ccccc1 | 110 | 200 | > 200 | – | – | –
2 | C[C@@H](NC(=O)N1CCC1(Cc1ccccc1)C(=O)OC(C)(C)C)c1ccccc1 (some centres not stated) | 25 | 400 | 36 | 33 | 40 | 57
3 | COC(=O)[C@]1(Cc2ccccc2)CC(=O)N1C(=O)N[C@@H](C)c1ccccc1 | > 50 | > 50 | > 50 | – | > 50 | > 50
4 | O=c1[nH]c(=O)n([C@H]2C[C@H](O)[C@@H](CO)O2)cc1/C=C/Br [BRIVUDINE] | 103 | 1200 | – | > 100 | > 100 | 249
5 | COC(=O)N1CCC1(Cc1ccccc1)C(=O)N[C@@H](C)C(N)=O (some centres not stated) | 346 | > 400 | > 400 | > 400 | > 400 | > 200
6 | C[C@H](NC(=O)C1(Cc2ccccc2)CCN1C(=O)OCc1ccccc1)C(=O)OC(C)(C)C (some centres not stated) | > 16 | 80 | 16 | 4.4 | 16 | 33
7 | CNC(=O)[C@H](C)NC(=O)C1(Cc2ccccc2)CCN1C(=O)OCc1ccccc1 (some centres not stated) | > 50 | > 50 | > 50 | 5 | 7.4 | > 50
8 | CC(C)(C)OC(=O)C1(Cc2ccccc2)CC(=O)N1C(=O)OCc1ccccc1 (configuration not stated) | 8 | 50 | 12 | – | – | –
9 | C[C@@H](NC(=O)N1C(=O)C[C@@]1(Cc1ccccc1)C(=O)O)c1ccccc1 | 151 | > 200 | – | > 200 | – | –
10 | COC(=O)[C@H](C)NC(=O)C1(Cc2ccccc2)CCN1C(=O)OCc1ccccc1 (some centres not stated) | > 80 | 400 | > 80 | > 80 | > 80 | 50
11 | Nc1nc2c(ncn2COCCO)c(=O)[nH]1 [ACYCLOVIR] | 111 | > 1200 | 7.1 | 20 | 17 | 511
12 | C[C@@H](NC(=O)N1C(=O)C[C@]1(Cc1ccccc1)C(=O)O)c1ccccc1 | > 200 | 200 | > 200 | – | – | –
13 | O=C(OCc1ccccc1)N1CCC1(Cc1ccccc1)C(=O)NC1CCCCC1 (configuration not stated) | 5.1 | ≥ 16 | 7.8 | 3.2 | 5.9 | 37
14 | Nc1ccn(C[C@@H](CO)OCP(=O)(O)O)c(=O)n1 [CIDOFOVIR] | – | > 1400 | – | 1 | 0.6 | –
15 | COC(=O)[C@]1(Cc2ccccc2)CCN1C(=O)N[C@@H](C)c1ccccc1 | 50 | > 50 | 50 | – | > 20 | > 50
